Experimental data taken from ChEMBL document CHEMBL1268930, “Design, synthesis, and biological evaluation of dibromotyrosine analogues inspired by marine natural products as inhibitors of human prostate cancer proliferation, invasion, and migration” (Bioorg Med Chem, 2010).
pIC50: −log10 of the molar value. Active and inactive are the calls of the source. The rule behind the calls is not given here.

Experiments:
[1] = Cytotoxicity against rat bone marrow cells assessed as inhibition of colony formation at 10 uM by clonogenic assay; type: cell-based; details: bone marrow cell
In short: (§1)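 Rat femur bone marrow mononuclear cells isolated on a Histopaque-1077 gradient. 20,000 cells were plated in methylcellulose with FCS and rat recombinant GM-CSF, IL-3 and SCF (HALO kit), with compounds or vehicle. After 5 days GM-CFC colonies were measured as ATP luminescence (luciferase/luciferin) against a same-day standard curve. Results were normalized to vehicle means; n = 4; two-way ANOVA with Bonferroni tests.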

PC-3 [2] = assay: Antimigratory activity against human PC3 cells after 24 hrs under serum-free condition by wound-healing assay; type: functional, cell-based; details: PC-3, 24 h
In short: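 Confluent PC-3 monolayers (>95%) were scratched with a pipette tip and washed with PBS and serum-free medium. Compounds were added at 20, 50 and 100 µM in serum-free medium, with 0.2% DMSO vehicle, for 24 h. Cells were fixed and Diff-Quick stained. Cells migrating into the wound were counted in ≥3 random fields at 400×. IC50 for 50% inhibition of migration; n = 3/dose.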

PC-3 [3] = assay: Antiproliferative activity against human PC3 cells after 72 hrs by MTT assay; type: functional, cell-based; details: PC-3, 72 h
In short: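 PC-3 cells seeded at 8×10^3/well and attached 24 h. Medium replaced with serum-free RPMI containing compound (10, 50, 100 µM; DMSO stock, 0.2% DMSO at 100 µM) for 72 h at 37 °C, 5% CO2. MTT added for 4 h, solubilized, absorbance at 570 nm. % survival relative to DMSO; IC50 by nonlinear regression of log concentration vs % survival; n = 3/dose.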

Gallus gallus [4] = species on record: Gallus gallus; assay: Antiangiogenic activity in chicken embryo chorioallantoic membrane model assessed as number of blood vessels per 48 mm2 area around the treatment disc <12 at 1 to 50 ug/disc after 48 hrs
Gallus gallus [5] = species on record: Gallus gallus; assay: Antiangiogenic activity in chicken embryo chorioallantoic membrane model at 1 to 50 ug/disc after 48 hrs; type: functional, tissue-based
In short: (§2)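 Fertilized hen eggs incubated at 37 °C, constant humidity; shell windowed and taped, eggs kept upright. Compounds in CH2Cl2 or MeOH loaded on 2-mm cellulose nitrate discs (1, 10, 50 µg/disc), placed on CAM on day five between large vessels. Imaged at 0 h and every 6 h to 48 h. Blood vessels counted per 8.0 × 6.0 mm area around the disc, plus vessel length change. Graded on a 0–3 scale.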

PC-3 [6] = assay: Antiinvasive activity against human PC3 cells at 50 uM after 24 hrs by cultrex BME assay; type: functional, cell-based
In short: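 PC-3 cells in RPMI with 10% FBS at 37 °C, 5% CO2. The top chamber was coated with BME overnight, then seeded with 50,000 cells in serum-free RPMI. Compounds were added to the top chamber from a 6× (300 µM) solution. The lower chamber held medium with 10% FBS, fibronectin (1 µL/mL) and fMLP (10 nM). After 24 h the invaded cells were labelled with calcein-AM for 1 h, read at ex 485/em 520 nm and counted from a standard curve. n = 3.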

[7] = Cytotoxicity against rat bone marrow cells assessed as inhibition of colony formation at 100 uM by clonogenic assay; type: cell-based; details: bone marrow cell; in short: as §1
Gallus gallus [8] = species on record: Gallus gallus; assay: Antiangiogenic activity in chicken embryo chorioallantoic membrane model assessed as number of blood vessels per 48 mm2 area around the treatment disc >16. 3 at 1 to 50 ug/disc after 48 hrs; type: functional, tissue-based; in short: as §2

Row | Compound | Activity [1] | pIC50 (PC-3 [2]) | pIC50 (PC-3 [3]) | Activity (Gallus gallus [4]) | Activity (Gallus gallus [5]) | Activity (PC-3 [6]) | Activity [7] | Activity (Gallus gallus [8])
1 | NC(=O)CC1(O)C=C(Br)C(=O)C(Br)=C1 [VERONGIAQUINOL] | Toxic |  |  |  |  |  |  | 
2 | CCOC(=O)Cc1cc(Br)c(OC(C)=O)c(Br)c1 |  | < 4.00 | < 4.00 |  |  |  |  | 
3 | COc1ccc(CC(=O)Oc2c(Br)cc(CC(N)=O)cc2Br)cc1 |  | 4.72 | < 4.00 | Active |  |  |  | 
4 | CCOC(=O)Cc1cc(Br)c(OC(=O)c2ccccc2)c(Br)c1 |  | 4.35 | < 4.00 |  | Active |  |  | 
5 | CCOC(=O)Cc1cc(Br)c(OC(=O)Cc2ccc(OC)cc2)c(Br)c1 |  | > 5.00 | < 4.00 |  | Active |  |  | 
6 | NC(=O)Cc1cc(Br)c(OC(=O)c2ccccc2)c(Br)c1 |  | 4.91 | < 4.00 | Active |  |  |  | 
7 | CCOC(=O)Cc1cc(Br)c(OC/C=C(/C)CC/C=C(/C)CCC=C(C)C)c(Br)c1 |  | 4.70 | 4.78 |  | Active | Active | Non-toxic | 
8 | NC(=O)Cc1cc(Br)c(O)c(Br)c1 |  | < 4.00 | < 4.00 |  |  |  | Non-toxic | inactive
9 | CCOC(=O)Cc1cc(Br)c(OCCC(C)C)c(Br)c1 |  | 4.04 | 4.31 |  |  |  | Non-toxic | inactive
10 | CCOC(=O)Cc1cc(Br)c(OCCCc2ccc(OC)cc2)c(Br)c1 |  | 4.24 | 4.40 |  | Active | Active | Non-toxic | 
11 | CCOC(=O)Cc1cc(Br)c(OC(=O)c2ccncc2)c(Br)c1 |  | 4.35 | < 4.00 | Active |  |  |  | 
12 | CCOC(=O)Cc1cc(Br)c(OCc2ccccc2)c(Br)c1 |  | 4.12 | 4.53 | Active |  |  |  | 
13 | CC(=O)Oc1c(Br)cc(CC(N)=O)cc1Br |  | 4.13 | < 4.00 |  | Active |  |  | 
14 | CCOC(=O)Cc1cc(Br)c(O)c(Br)c1 |  | < 4.00 | < 4.00 |  |  |  | Non-toxic | inactive
